Results of several laboratories.
Compare with care: the assays were run in different laboratories.
SLC5A7: High affinity choline transporter 1 (SLC5A7, Homo sapiens, UniProt Q9GZV3)
EEF2K: Eukaryotic elongation factor 2 kinase (EEF2K, Homo sapiens, UniProt O00418)
CASP9: Caspase-9 (CASP9, Homo sapiens, UniProt P55211)
MMP1: Interstitial collagenase (MMP1, Homo sapiens, UniProt P03956)

| Compound | target | assay | setting | inhibition |
| --- | --- | --- | --- | --- |
| COc1cc(Nc2ncc(F)c(Nc3ccc4c(n3)NC(=O)C(C)(C)O4)n2)cc(OC)c1OC | Cyclin-dependent kinase-like 1 (CDKL1, Homo sapiens, UniProt Q00532) | binding, competition with immobilised ligand | 10 µM | 84% |
| Cc1ncc(C)n2nc(/C=C/c3nc(N4CCCC4)cc(N4CCOCC4)n3)nc12 | SLC5A7 | ligand displacement | 10 µM | 14% |
| N=C(N)c1ccc2cc(OC(=O)c3ccc(N=C(N)N)cc3)ccc2c1 | Ubiquitin carboxyl-terminal hydrolase 7 (USP7, Homo sapiens, UniProt Q93009) | enzyme activity, inhibitor | 10 µM | 0% |
| Cn1cc(-c2cccc(N3CCc4c(sc5c4CC(C)(C)C5)C3=O)c2CO)cc(Nc2ccncn2)c1=O | EEF2K | enzyme activity, inhibitor | 1 µM | 2% |
| CN(CCN1CCC(OC(=O)Nc2ccccc2-c2ccccc2)CC1)C(=O)c1ccc(CN2CCC(C(N)=O)CC2)cc1 | SLC5A7 | ligand displacement, radioligand | 1 µM | -6% |
| C#Cc1n[nH]c2c(-c3cn(C(C)c4ccccn4)c(=O)[nH]c3=O)cc(F)cc12 (stereo not shown) | TGF-beta receptor type-1 (TGFBR1, Homo sapiens, UniProt P36897) | enzyme activity, inhibitor | 1 µM | 25.2% |
| O=C(Nc1cccnn1)N1CCN([C@@H]2CCOc3cc(C(F)(F)F)ccc32)CC1 | CASP9 | cell-free assay | 20 µM | -4% |
| COCc1c(-c2cc3cc(C)cc(OC)c3s2)c2c(N)ncnn2c1CN1CCNC(=O)C1 | Calcium-dependent protein kinase 1 (CDPK1, Plasmodium falciparum, UniProt P62344) | cell-free assay, competition with immobilised ligand | 1 µM | 93.3% |
| CCOC(=O)c1ccc(OC(=O)CCCCCNC(=N)N)cc1 | CASP9 | enzyme activity, inhibitor | 10 µM | 7% |
| Cn1cc(-c2cc(F)cc(N3CCn4c(cc5c4CCCC5)C3=O)c2CO)cc(Nc2ccc(N3CCN(C4COC4)CC3)cn2)c1=O | EEF2K | enzyme activity, inhibitor | 0.1 µM | 4% |
| COc1ccc(S(=O)(=O)N(CC(=O)NO)CC(C)C)cc1 | MMP1 | enzyme activity, inhibitor | 1 µM | 26% |
| COc1ccc(S(=O)(=O)N2CCCCC2)cc1C | Corticotropin-releasing factor receptor 1 (CRHR1, Homo sapiens, UniProt P34998) | ligand displacement, radioligand | 10 µM | < 30% |
| CN(C)C(=O)COC(=O)Cc1ccc(OC(=O)c2ccc(NC(=N)N)cc2)cc1 | MMP1 | enzyme activity, inhibitor | 10 µM | 3% |
| C#Cc1n[nH]c2c(-c3cn([C@@H](C)c4ccccc4)c(=O)[nH]c3=O)cc(F)cc12 | EEF2K | enzyme activity, inhibitor | 0.1 µM | 2.3% |
| c1ccc(C(NCCNC(c2ccccc2)c2ccccc2)c2ccccc2)cc1 | MMP1 | enzyme activity, inhibitor | 10 µM | -10% |
| COC(=O)CC[C@H](NC(=O)[C@H](CC(C)C)NC(=O)OCc1ccccc1)C(=O)N[C@@H](Cc1cnc[nH]1)C(=O)N[C@@H](CC(=O)OC)C(=O)CF | CASP9 | enzyme activity, inhibitor | 0.1 µM | 7% |
